From PubChem BioAssay
Activity calls are given as the source filed them.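 The calls were made as follows, unless noted: active = Her2 level under about 52% in both replicate screens, with viability over 70% of control (limit read from the data); inconclusive = Her2 under the limit in one screen only, or viability under 70%; inactive = Her2 level above the set limit.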

What was measured:
[1] = Her2 expression decrease, cell viability multiplex – SKBR3 breast tumor cells, AlphaScreen, ATP viability, primary screen (AID 461); conditions: SKBR3 Her2 protein level, 18-24 h, measured here: SKBR3 viability, ATP luminescence, at 10 µM;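 as to Her2 level: lower value means less Her2 protein in the cells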;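 as to viability: percent of carrier control wells set as 100% viability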
[2] = target: Receptor tyrosine-protein kinase erbB-2 (Homo sapiens) (UniProt P04626); assay: as above; conditions: 18-24 h, at 10 µM, stronger effect = lower value
Chain of Receptor tyrosine-protein kinase erbB-2 (Homo sapiens) (P04626 whole entry, looked up): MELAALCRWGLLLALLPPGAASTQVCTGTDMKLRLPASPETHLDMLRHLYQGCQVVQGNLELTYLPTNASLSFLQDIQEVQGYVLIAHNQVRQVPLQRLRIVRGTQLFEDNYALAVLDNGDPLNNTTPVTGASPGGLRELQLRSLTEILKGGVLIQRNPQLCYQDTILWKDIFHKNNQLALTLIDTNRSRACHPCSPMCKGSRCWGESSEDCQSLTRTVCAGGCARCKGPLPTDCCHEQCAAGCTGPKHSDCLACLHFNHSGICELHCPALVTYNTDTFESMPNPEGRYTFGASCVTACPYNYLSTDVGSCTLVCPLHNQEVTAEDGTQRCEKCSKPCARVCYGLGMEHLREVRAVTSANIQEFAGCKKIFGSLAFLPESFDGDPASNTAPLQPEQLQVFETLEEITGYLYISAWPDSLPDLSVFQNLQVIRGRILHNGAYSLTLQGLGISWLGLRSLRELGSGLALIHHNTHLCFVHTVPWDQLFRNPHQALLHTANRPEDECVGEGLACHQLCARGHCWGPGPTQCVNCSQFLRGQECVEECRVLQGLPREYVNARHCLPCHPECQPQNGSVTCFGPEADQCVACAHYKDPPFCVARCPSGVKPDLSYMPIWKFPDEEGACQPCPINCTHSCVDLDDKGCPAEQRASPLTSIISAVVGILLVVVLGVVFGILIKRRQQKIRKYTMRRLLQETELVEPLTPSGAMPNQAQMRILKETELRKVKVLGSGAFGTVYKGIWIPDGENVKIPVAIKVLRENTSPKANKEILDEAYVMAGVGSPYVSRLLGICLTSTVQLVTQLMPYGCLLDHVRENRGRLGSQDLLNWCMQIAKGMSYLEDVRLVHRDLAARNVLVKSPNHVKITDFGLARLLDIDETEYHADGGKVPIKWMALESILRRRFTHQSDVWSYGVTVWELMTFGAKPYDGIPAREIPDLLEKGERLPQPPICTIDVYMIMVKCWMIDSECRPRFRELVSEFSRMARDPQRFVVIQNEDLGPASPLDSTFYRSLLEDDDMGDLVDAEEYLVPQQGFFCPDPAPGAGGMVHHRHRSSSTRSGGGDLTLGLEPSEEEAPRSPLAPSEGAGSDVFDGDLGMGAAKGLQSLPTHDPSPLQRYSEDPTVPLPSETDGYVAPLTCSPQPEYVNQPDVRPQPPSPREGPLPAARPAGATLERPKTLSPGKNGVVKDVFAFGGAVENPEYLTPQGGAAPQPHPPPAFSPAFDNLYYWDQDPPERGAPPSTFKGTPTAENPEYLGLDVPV

[3] = reduced viability of SK-BR-3 breast cancer cells – cell-based, 24 h, human, pilot screen (AID 572;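 active = viability at or below 10% of carrier control in both of two separate runs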;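 also: compound exposure lasted between 18 and 24 h rather than exactly 24 h; 100% = carrier-treated control wells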); conditions: SK-BR-3 viability, CellTiter-Glo luminescence, at 10 µM, stronger effect = lower value
[4] = HUVEC growth inhibition – cell-based, human, primary screen (AID 575;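 active = viability at or below 30% in both replicate assays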;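 also: 100% = median of untreated cell wells with 0.1% DMSO on each plate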); conditions: HUVEC proliferation, CellTiter-Glo luminescence, 72 h; at 10 µM; stronger effect = lower value
In short: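 Assay system: primary human umbilical vein endothelial cells / Buffer or medium: endothelial basal medium with 2% FBS plus growth supplements / Compound dosing: one dose, 10 µM final, 0.1% DMSO / Timing: 72 h treatment at 37 °C / Signal: CTG luminescence / Benchmarks: 32 DMSO-only cell-control wells (high), 32 MePR drug-control wells (low) per plate / Plate: collagen-coated 384-well format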

[5] = H69AR cell proliferation blockers – human, duplicate replicates, primary screen (AID 580;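 active = viability at or under a set limit in both replicates, limit being median viability minus 3 SD, cut at about 48% in these data, passing the limit was not always enough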;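 also: 100% = mean luminescence of untreated wells and 0% = no signal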); conditions: H69AR lung tumor cells viability, ATP luminescence, 72 h; at 10 µM; stronger effect = lower value
[6] = MRP1 drug-resistance reversers in H69AR cells – cell-based, doxorubicin co-treatment, pilot screen (AID 601;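 active = viability loss from added drug above about 55%, and viability with drug at most 40%, in both replicates, limit read from the data, passing the limit was not always enough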); conditions: CellTiter-Glo, 72 h, at 10 µM; for differential viability (reversal): stronger effect = higher value
[7] = yeast transport mutant growth inhibition pilot in 384-well plates, post-Golgi transport modulator project (AID 636; in the data active = inhibition above about 31%); conditions: absorbance 615 nm, about 18 h, stronger effect = higher value
[8] = growth suppression of yeast trafficking mutant, preliminary HTS, modulators of trafficking downstream of Golgi apparatus project, 1536-format plate, OD 615 nm (AID 637; in the data active = inhibition above about 30%); conditions: yeast transport mutant growth, absorbance 615 nm, 18 h; stronger effect = higher value
[9] = H69AR cells + 2 uM doxorubicin, measured here: viability with 2 uM doxorubicin, stronger effect = lower value
[10] = H69AR cells, compound alone cytotoxicity

Compound	viability [1] [%]	Her2 level [2]	viability [3]	viability [4]	viability [5]	differential viability (reversal) ([6]; H69AR cells + 2 uM doxorubicin)	viability [6, 9] [%]	viability [6, 10] [%]	inhibition [7]	inhibition [8]
CCOC(=O)c1[nH]c(C)c(C(=O)NCc2ccccn2)c1C	134	115% (inactive)	134% (inactive)	83.4% (inactive)	102% (inactive)	4.79% (inactive)	96.8	102	-5.07% (inactive)	9.37% (inactive)
COCCNc1nc(C(C)(C)C)nc2c1nnn2Cc1ccccc1Cl	87	86.5% (inactive)	87% (inactive)	119% (inactive)	96.1% (inactive)	1.67% (inactive)	94.4	96.1	-0.66% (inactive)	-3.33% (inactive)
COC(=O)c1ccc(CSc2nc(-c3ccc(OC)cc3)nc3c2c(=O)n(C)c(=O)n3C)o1	100	74% (inactive)	100% (inactive)	85.8% (inactive)	77.4% (inactive)	-11.5% (inactive)	89	77.4	-4.8% (inactive)	-3.11% (inactive)
COC(=O)c1ccccc1NC(=O)c1noc2c1CCC2	93	83.5% (inactive)	93% (inactive)	86.7% (inactive)	74.8% (inactive)	-4.56% (inactive)	79.4	74.8	-7.37% (inactive)	2.55% (inactive)
CCCSc1nc2c(cnn2-c2ccc(Cl)cc2)c(=O)[nH]1	106	89.5% (inactive)	106% (inactive)	98.1% (inactive)	79% (inactive)	-3.71% (inactive)	82.7	79	-6.23% (inactive)	0.95% (inactive)
CC1CCCCC1NC(=O)CN1CCN(Cc2ccccc2Cl)C1=O (stereo not given)	102	97% (inactive)	102% (inactive)	90.9% (inactive)	80.4% (inactive)	11.9% (inactive)	68.5	80.4	-4.68% (inactive)	-7.67% (inactive)
Cc1ccc(Cl)cc1NC(=O)CSc1nnc(C)n1-c1ccccc1	90	79% (inactive)	90% (inactive)	91% (inactive)	86.6% (inactive)	6.06% (inactive)	80.6	86.6	-2.63% (inactive)	0.65% (inactive)
O=C(NCc1ccco1)c1cccn2c(=O)c3sccc3nc12	104	74.5% (inactive)	104% (inactive)	82.5% (inactive)	58.4% (inactive)	-24% (inactive)	82.4	58.4	-1.2% (inactive)	-7.87% (inactive)
COc1cc(-c2nc(S(=O)(=O)c3ccccc3)c(N3CCOCC3)o2)cc(OC)c1OC	82.5	86.5% (inactive)	82.5% (inactive)	97.7% (inactive)	87.1% (inactive)	14.8% (inactive)	72.2	87.1	-3.16% (inactive)	12% (inactive)
CCOC(=O)NC1(NCc2ccccc2)Oc2ccccc2O1	92.5	101% (inactive)	92.5% (inactive)	58.5% (inactive)	36.8% (active)	-25% (inactive)	61.7	36.8	6.23% (inactive)	-8.69% (inactive)
CCOC(=O)N1CCN(C(=O)c2ccc3c(SCC(=O)O)c4c(nc3c2)CCCC4)CC1	95.5	92.5% (inactive)	95.5% (inactive)	93.8% (inactive)	100% (inactive)	6.52% (inactive)	93.9	100	0.13% (inactive)	22.3% (inactive)
CCCn1cnc2c(c1=O)c1nc3ccccc3nc1n2Cc1ccccc1OC	99	97% (inactive)	99% (inactive)	91.9% (inactive)	86.4% (inactive)	-1.82% (inactive)	88.2	86.4	-7.11% (inactive)	-2.22% (inactive)
COc1cccc(N2CCN(CC(=O)NCc3cccs3)CC2)c1	108	100% (inactive)	108% (inactive)	128% (inactive)	99% (inactive)	6.28% (inactive)	92.8	99	-3.38% (inactive)	-2.17% (inactive)
O=C(CSc1nnc(CNC(=O)c2c(F)cccc2Cl)o1)c1ccccc1	94.5	107% (inactive)	94.5% (inactive)	112% (inactive)	92.1% (inactive)	-1.57% (inactive)	93.7	92.1	0.38% (inactive)	-0.67% (inactive)
O=S(=O)(c1ccc(OCC(O)CN2CCC(Cc3ccccc3)CC2)cc1)N1CCOCC1 (stereo not given)	81.5	81.5% (inactive)	81.5% (inactive)	73.4% (inactive)	84.8% (inactive)	-9.48% (inactive)	94.2	84.8	-6.45% (inactive)	-5.24% (inactive)
O=C(COc1ccccc1)NCC(c1cccs1)N1CCOCC1 (stereo not given)	84	126% (inactive)	84% (inactive)	91.7% (inactive)	97.7% (inactive)	14.4% (inactive)	83.4	97.7	1.2% (inactive)	-4.29% (inactive)
Cc1cccc(OCCCC(=O)O)c1	101	102% (inactive)	101% (inactive)	93.5% (inactive)	89.4% (inactive)	-4.09% (inactive)	93.5	89.4	-4.73% (inactive)	-6.83% (inactive)
CCOC(=O)c1ccc(-n2c(=O)[nH]c3ccccc3c2=O)cc1	102	120% (inactive)	102% (inactive)	105% (inactive)	93.1% (inactive)	2.73% (inactive)	90.4	93.1	3.07% (inactive)	-2.74% (inactive)
CCOC(=O)C1=C(c2ccccc2)NC(=O)NC1c1ccc(N(C)C)cc1 (stereo not given)	85.5	87% (inactive)	85.5% (inactive)	106% (inactive)	97.6% (inactive)	0.56% (inactive)	97	97.6	-2.08% (inactive)	14.7% (inactive)
COc1ccc2cc(C#N)c(NC(C)C)nc2c1	90.5	63% (inactive)	90.5% (inactive)	90.8% (inactive)	75.4% (inactive)	-6.05% (inactive)	81.4	75.4	-2.76% (inactive)	2.91% (inactive)
Cc1ccc(Cn2c(C(=O)NCCCN3CCOCC3)cc3sccc32)cc1	84.5	76.5% (inactive)	84.5% (inactive)	63.6% (inactive)	77.6% (inactive)	-3.47% (inactive)	81.1	77.6	-3.16% (inactive)	-1.27% (inactive)
CC(C)CCn1c(N)c(S(=O)(=O)c2cccs2)c2nc3ccccc3nc21	171	43% (active)	171% (inactive)	49.8% (inactive)	42.9% (active)	-14.9% (inactive)	57.7	42.9	-3.95% (inactive)	-3.17% (inactive)
COCCn1c(=NC(=O)CSC(C)=O)sc2cc(F)ccc21	85	82.5% (inactive)	85% (inactive)	75.4% (inactive)	58.2% (inactive)	0.03% (inactive)	58.2	58.2	-3.16% (inactive)	-2.86% (inactive)
CCOC(=O)N1CCN(c2cc3nccnc3cc2F)CC1	114	92% (inactive)	114% (inactive)	84.5% (inactive)	99.3% (inactive)	5.61% (inactive)	93.7	99.3	-7.03% (inactive)	-4.17% (inactive)
O=C(C1CCC(N2C(=O)C3CC=CCC3C2=O)CC1)N1CCCCC1 (stereo not given)	75.5	113% (inactive)	75.5% (inactive)	96.3% (inactive)	91.8% (inactive)	8.11% (inactive)	83.7	91.8	0.64% (inactive)	-5.83% (inactive)
O=C(c1ccccc1)c1ccncc1	100	76.5% (inactive)	100% (inactive)	100% (inactive)	92.4% (inactive)	-3.62% (inactive)	96	92.4	-6.05% (inactive)	5.33% (inactive)
CC(=O)Nc1c(C(=O)C2CC2)oc2ccccc12	102	124% (inactive)	102% (inactive)	96.9% (inactive)	90.2% (inactive)	7.75% (inactive)	82.5	90.2	-5.33% (inactive)	-5.4% (inactive)
Cc1ccc(-c2nc(CS(=O)CC(=O)NCCN(CC(C)C)CC(C)C)c(C)o2)cc1 (stereo not given)	81	84.5% (inactive)	81% (inactive)	86.4% (inactive)	103% (inactive)	19.8% (inactive)	83.6	103	-5.2% (inactive)	0.97% (inactive)
Cc1cc(-c2ccccc2)nc2cc(C(=O)NCCCn3ccnc3)nn12	104	103% (inactive)	104% (inactive)	98.8% (inactive)	88.2% (inactive)	8.86% (inactive)	79.3	88.2	-6.13% (inactive)	-1.45% (inactive)
